Most compounds without a hit are left out; they make up all but 3.1% or so of the library.
FGF22 binding: FGF22 (human) thermal shift binding. activity (Tm shift, normalised), % at 9.99 µM. recombinant FGF22 thermal shift, SYPRO orange fluorescence; percent of sucrose octasulfate shift, DMSO zero. AID 651658. 1.5% of 340,000 active;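 active = mean Tm shift, scaled 0 neutral to 100 positive control, at about 1.3% or above, every replicate too, limit read from the data; inconclusive = no clear call, values can overlap the other calls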
Target sequence (Q9HCT0 whole entry, looked up): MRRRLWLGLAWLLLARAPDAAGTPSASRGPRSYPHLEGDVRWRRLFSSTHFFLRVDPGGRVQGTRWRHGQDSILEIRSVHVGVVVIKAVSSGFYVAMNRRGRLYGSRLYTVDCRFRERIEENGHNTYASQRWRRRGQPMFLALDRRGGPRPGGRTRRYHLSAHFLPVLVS
PAX8 inh HTS: PAX8 transcriptional activity inhibition; RMG-I TPO-luciferase reporter, SteadyGlo, 24 h; inhibition, % at 12.6 µM; 1.2% of 360,000 active; AID 652154;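 active = mean replicate inhibition at least 60% with every replicate also reaching 60%; inconclusive = only one of the two criteria is met; inactive = mean below 60% and not all replicates reaching 60%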;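 also: luciferase light reporting Pax8 driven TPO promoter activity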
PGC1a acetyl inh: lowers PGC1a acetylation signal in U2OS cells | AlphaScreen anti-acetyl-lysine; with virally co-expressed GCN5 acetyltransferase | inhibition, % at 15.6 µM | 0.17% of 350,000 active;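 active = every replicate shows inhibition of at least 40%; inconclusive = mean inhibition at least 40% but some replicate below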
FN deposition inh: fibronectin deposition inhibition; AH1F fibroblasts, Alexa488-fibronectin deposition fluorescence, overnight; AID 743247; inhibition, % at 12.6 µM; 0.086% of 350,000 active;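 active = mean inhibition across replicates of 30% or more, regardless of how many single replicates reach that level; inconclusive = mean under 30% yet at least half of replicates reach 30%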
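Assay system: AH1F fibroblasts / Quantity: 10000 cells per well / Medium: DMEM plus 2% serum, read in PBS / Reagent: labelled fibronectin 24 nM / Dosing: single dose, pinned / Times: 1 h cell attachment, overnight exposure to compound and label / Signal: fluorescence, ex 485 nm, em 525 nm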
Env fusion inh: blocks HIV Env-driven cell-cell fusion | HeLa-JRFL Env/CEM21 cell fusion, luciferase | inhibition, % at 12.3 µM | 1.1% of 360,000 active | AID 651610;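 active = mean replicate inhibition score of at least 50 and every replicate individually at or above 50; inconclusive = only one of the two criteria met; inactive = mean below 50 and not all replicates reaching 50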
EWS-Fli block: EWS/Fli transcriptional activity inhibition. A673 NR0B1-luciferase reporter, viability-normalised. inhibition, % at 12.6 µM. 0.67% of 350,000 active. AID 651661;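 active = mean inhibition of at least 50% after viability correction, with every replicate also passing that limit; inconclusive = mean reaches 50% but only one of two replicates passes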;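 also: firefly luciferase signal divided by Alamar Blue viability fluorescence both relative to DMSO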
Each line names hits and unclear results; the compound was inactive in the other large screens; [ ] = dose if it differs, or a comment.

C[C@@H]1CN([C@H](C)CO)C(=O)c2cccc(NS(=O)(=O)c3ccccc3)c2O[C@@H]1CN(C)S(C)(=O)=O	none (no result: PAX8 inh HTS, Env fusion inh)
CCN1CCN(C(=O)CSc2cc(=O)n(C)c3ccccc23)CC1	none
C=CCNC(=S)N/N=C/c1cccc([N+](=O)[O-])c1	FGF22 binding 43
COc1ccccc1NC(=O)N[C@H]1C=C[C@@H](CC(=O)N[C@H](C)c2ccccc2)O[C@H]1CO	Env fusion inh 94[16.7 µM]
CC(=O)c1ccc(S(=O)(=O)Nc2cccc(-c3ccc4nncn4n3)c2)cc1	none (no result: FGF22 binding, PGC1a acetyl inh, EWS-Fli block)
COc1cccc(-c2cnc3c(c2)C(=O)N([C@H](C)CO)C[C@H](C)[C@@H](CN(C)CC2CCCC2)O3)c1	none (no result: FGF22 binding, FN deposition inh)
COCc1nnc(NC(=O)CCS(=O)(=O)c2ccccc2)s1	PAX8 inh HTS 66.5
O=C1NC[C@H](c2ccccc2)OC(=O)[C@H](Cc2ccc(F)cc2)C/C=C\C[C@H]1CC(=O)N(CCO)Cc1ccccc1	PAX8 inh HTS 83
COc1ccc(S(=O)(=O)N(C)C[C@@H]2Oc3ccc(NS(=O)(=O)c4c(C)noc4C)cc3CC(=O)N([C@H](C)CO)C[C@H]2C)cc1	none (no result: FN deposition inh)
COc1ccc(/C=N/Nc2cc(C)nc(-n3nc(C)cc3C)n2)cc1	none (no result: FGF22 binding, PGC1a acetyl inh, EWS-Fli block)
O=c1oc(-c2cccs2)nc2ccc(Br)cc12	none (no result: FGF22 binding, PAX8 inh HTS, EWS-Fli block)
C[C@@H]1CCCCO[C@H](CN(C)Cc2ccc(C(=O)O)cc2)[C@H](C)CN([C@@H](C)CO)C(=O)c2cc(NS(=O)(=O)c3cn(C)cn3)ccc2O1	FGF22 binding 1.3 (no result: FN deposition inh)
CCC(=O)N1CC(=O)N2[C@H](C1)[C@H](c1ccc(C#Cc3cccnc3)cc1)[C@@H]2CO	none (no result: FN deposition inh, Env fusion inh)
COc1cc(OC)c(OC)cc1/C=C1\CC(C)C/C(=C\c2cc(OC)c(OC)cc2OC)C1=O (stereo unspecified)	PAX8 inh HTS 74.1
CCC(=O)N(C)C[C@H]1Oc2cc(-c3ccncc3)ccc2S(=O)(=O)N([C@@H](C)CO)C[C@@H]1C	none (no result: PAX8 inh HTS)
Cc1ccc2nc(SCC(=O)Nc3ccc4[nH]c(=O)[nH]c4c3)[nH]c2c1	none
COc1ccc(S(=O)(=O)N(C)C[C@@H]2Oc3ccc(NS(=O)(=O)c4ccc(C)cc4)cc3CC(=O)N([C@H](C)CO)C[C@H]2C)cc1	none (no result: FN deposition inh)
COC(=O)[C@]12C[C@H](CC(=O)NCCc3ccccc3OC)C(=O)N(Cc3ccc4c(c3)OCO4)C1=C[C@H](C(C)(C)C)O[C@@H]2C	none (no result: PGC1a acetyl inh)
S=C(NCC1CCCO1)N1CCN(c2cccc(Cl)c2)CC1 (stereo unspecified)	none (no result: PGC1a acetyl inh, FN deposition inh)
CC[C@H]1CN2CCc3cc(OC)c(OC)cc3C2C[C@@H]1C[C@H]1NCCc2cc(OC)c(OC)cc21 (stereo partly specified)	PAX8 inh HTS 110.8, EWS-Fli block 58.8 (no result: PGC1a acetyl inh, Env fusion inh)
C[C@@H]1CN([C@@H](C)CO)C(=O)c2cc(C3=CCCCC3)cnc2O[C@H]1CN(C)C(=O)CN1CCOCC1	none (no result: PAX8 inh HTS, FN deposition inh)
Cc1csc(NC(=O)c2cc3c(s2)-c2ccccc2OC3)n1	none
C/C(=N/NC(=O)c1ccncc1)C1=C(O)CC(C)(C)CC1=O	FGF22 binding 44.0 (no result: PGC1a acetyl inh)
C[C@@H]1CN([C@@H](C)CO)C(=O)Cc2cc(NC(=O)C3CCCCC3)ccc2O[C@@H]1CN(C)C(=O)Nc1ccc(F)cc1	none
CCCn1c(NC(=O)c2cccc(S(=O)(=O)N3CCCC3)c2)nc2ccccc21	PAX8 inh HTS 74, Env fusion inh 132 (no result: FGF22 binding, PGC1a acetyl inh, EWS-Fli block)
COCCNC(=O)C(=O)N/N=C(\C)CC(=O)Nc1cccnc1	FGF22 binding 44
CNC[C@@H]1Oc2cc(C#Cc3ccccc3OC)ccc2S(=O)(=O)N([C@@H](C)CO)C[C@H]1C	none (no result: PAX8 inh HTS)
CCCNC(=O)[C@H]1[C@H](CO)[C@H]2Cn3c(ccc(-c4ccc(OC)cc4)c3=O)[C@@H]1N2CC	none (no result: FGF22 binding, PAX8 inh HTS, FN deposition inh, Env fusion inh)
CCn1c2ccccc2c2cc(/C=N/n3cnnc3)ccc21	none (no result: FGF22 binding, PAX8 inh HTS, FN deposition inh, Env fusion inh, EWS-Fli block)
CCOC(=O)c1ccc(NC(=S)NCCc2ccccc2)cc1	none (no result: FGF22 binding, PAX8 inh HTS, FN deposition inh, Env fusion inh, EWS-Fli block)
Cc1ccccc1OCc1nc(-c2cccnc2)no1	FGF22 binding 46 (no result: PGC1a acetyl inh)
Clc1ccc(-c2nnc(-c3ccccc3)c(-c3ccccc3)n2)cc1	none
O=C(c1c(O)cc(O)cc1O)C1c2c(cc(O)c3c2O[C@H](c2ccc(O)cc2)[C@@H](O)C3)OC1c1ccc(O)cc1 (stereo partly specified)	FGF22 binding 1.5 (no result: PGC1a acetyl inh)
COc1ccc2c3c([nH]c2c1)[C@H](CO)N(C(=O)C1CC1)CC31CCN(Cc2cccc(F)c2)CC1	PAX8 inh HTS 69 (no result: PGC1a acetyl inh, FN deposition inh, Env fusion inh)
C[C@@H]1CCCCO[C@@H](CN(C)Cc2ccncc2)[C@@H](C)CN([C@@H](C)CO)C(=O)c2cc(NC(=O)Cc3ccccc3)ccc2O1	none (no result: FGF22 binding)
O=C(CSc1ncn[nH]1)NC1CCCc2ccccc21 (stereo unspecified)	FGF22 binding 42.9
CCN1C(=O)C(CC(=O)Nc2ccc(F)cc2)N(CCc2ccc(OC)cc2)C1=S (stereo unspecified)	FGF22 binding 44.0
Cc1ccc2c(c1)c1c3n2CCN(CC(N)=O)C3CCC1 (stereo unspecified)	PAX8 inh HTS 97, Env fusion inh 81 (no result: PGC1a acetyl inh)
CC=Cc1ccc2n(c1=O)C[C@@H]1[C@@H](CO)[C@H](C(=O)N[C@H](C)c3ccccc3)[C@H]2N1CC (mixture of isomers)	none (no result: PAX8 inh HTS, PGC1a acetyl inh, FN deposition inh)
COc1ccc(NC(=O)N(C)C[C@@H]2OCCCC[C@@H](C)Oc3ccc(NC(=O)Nc4ccc(F)cc4)cc3C(=O)N([C@H](C)CO)C[C@@H]2C)cc1	none (no result: FN deposition inh)
CCCN(CCC)S(=O)(=O)c1ccc(NC(=O)c2cc(C(=O)OC)cc([N+](=O)[O-])c2)cc1	PAX8 inh HTS 66.1 (no result: FGF22 binding, EWS-Fli block)
COc1cc(OC)c(OC)cc1/C=C1/Cc2ccccc2C1=O	none
COC(c1ccccc1)c1nnc(CCC(=O)N2CCCCCCC2)o1 (stereo unspecified)	FGF22 binding 44
Cc1ccc(S(=O)(=O)Nc2ccc3c(c2)C(=O)N([C@H](C)CO)C[C@@H](C)[C@@H](CN(C)C(=O)NC(C)C)OCCCC[C@@H](C)O3)cc1	none (no result: PGC1a acetyl inh)
COc1cc(NC2c3ccccc3C(=O)N2Cc2ccc3c(c2)OCO3)cc(OC)c1OC (stereo unspecified)	Env fusion inh 87.4
C=CCNc1nc(Cl)nc(Nc2ccc([N+](=O)[O-])cc2)n1	FGF22 binding 44
C[C@@H]1CN([C@@H](C)CO)C(=O)Cc2cc(NS(=O)(=O)c3cn(C)cn3)ccc2O[C@H]1CN(C)C(=O)Nc1ccccc1	none (no result: FN deposition inh)
Cc1ccc(C(=O)Nc2cccc(C(=O)O)c2)cc1	Env fusion inh 117 (no result: FGF22 binding, PAX8 inh HTS, PGC1a acetyl inh, FN deposition inh, EWS-Fli block)
O=C(Nc1ccc(F)cc1)N[C@H]1CC[C@H](CCn2cc(C3(O)CCCC3)nn2)O[C@H]1CO	none (no result: FN deposition inh)
COc1cc(CN2CCN(c3ccccc3F)CC2)c([N+](=O)[O-])cc1OC	FGF22 binding 43.8
CCCCC(=O)NC(c1cccs1)c1cc(Cl)c2cccnc2c1O (stereo unspecified)	PAX8 inh HTS inconclusive
CN(C)C(=O)c1cccc(-c2ccc([C@@H]3[C@H](CO)N4C(=O)CN(C(=O)C5CCC5)C[C@@H]34)cc2)c1	none (no result: FGF22 binding, PAX8 inh HTS, Env fusion inh)
c1ccc(-c2ccc3c(n2)CCCN3Cc2ccccn2)cc1	Env fusion inh 61.5 (no result: PGC1a acetyl inh)
O=C(Nc1ncc(Cc2ccc(SC(F)F)cc2)s1)c1ccc(OC(F)F)cc1	PAX8 inh HTS inconclusive, EWS-Fli block 53 (no result: PGC1a acetyl inh)
COc1ccc(-c2cnnc(N/N=C/c3ccc(-c4ccc([N+](=O)[O-])cc4)o3)n2)cc1	EWS-Fli block 53 (no result: PGC1a acetyl inh)
